# Compounds with a hit are over-represented: about 2.6% of the library has one in this group of screens.
# SENP6 block – SENP6 protease inhibition. Q9GZR1. Recombinant SENP6 catalytic domain, aminoluciferin luminescence. inhibition, % at 10 µM. hit rate 1.8% among 330,000. AID 2599;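 active = inhibition above about 50% at the single tested dose, limit read from the data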
# SENP8 block-1 – SENP8 (human) protease inhibition; inhibition, % at 20 µM; recombinant SENP8, Nedd8 substrate fluorescence; Q96LD8; hit rate 0.64% among 360,000; in the data active = inhibition mostly above about 40%, no sharp cut-off; inactive = mostly below about 27%
# Target sequence (Q96LD8 whole entry, looked up): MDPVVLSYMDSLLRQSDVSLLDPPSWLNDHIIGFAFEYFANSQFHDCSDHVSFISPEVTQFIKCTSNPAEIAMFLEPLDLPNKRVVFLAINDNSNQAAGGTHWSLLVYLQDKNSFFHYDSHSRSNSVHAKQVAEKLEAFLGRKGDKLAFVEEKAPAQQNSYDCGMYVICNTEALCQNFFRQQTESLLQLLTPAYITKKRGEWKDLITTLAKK
# SENP1 FRET inh – SENP1 (human) catalytic domain inhibition | Q9P0U3 | recombinant SENP1 catalytic domain, CyPet-SUMO1-YPet FRET cleavage | inhibition, % at 10 µM | hit rate 0.21% among 360,000 | AID 624204;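 active = inhibition at least 30% at 10 µM, raw YFP signal under a set limit, fluorescence ratio 0.5 to 1.5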
#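 Material: hSENP1 catalytic domain, recombinant; medium: Tris pH 8 with BME, BSA, NP40 and catalase; compound: single concentration of 10 µM compound, 0.5% DMSO final; technique: FRET read of cyan and yellow fluorescence; timing: 50 min enzyme reaction, room temperature, light-protected; reagent: SFCypet-SUMO1-SFYpet substrate at 25 nM; control set: no-enzyme low, enzyme-DMSO high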
# SENP8 block-2 – SENP8 protease inhibition; Q96LD8; AID 2540; purified SENP8, Z-RLRGG-aminoluciferin cleavage, luminescence; inhibition, % at 10 µM; hit rate 1.2% among 330,000; in the data active = inhibition above about 50%
# SENP7 inh – blocks the human protease SENP7 | Q9BQF6 | recombinant SENP7, Z-RLRGG-aminoluciferin luminescence, 40 min | inhibition, % at 5 µM | hit rate 1.5% among 330,000 | AID 434973;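 active = inhibition above about 50% at the single test dose, limit read from the data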
# Target sequence (Q9BQF6 706-1050 limits assumed): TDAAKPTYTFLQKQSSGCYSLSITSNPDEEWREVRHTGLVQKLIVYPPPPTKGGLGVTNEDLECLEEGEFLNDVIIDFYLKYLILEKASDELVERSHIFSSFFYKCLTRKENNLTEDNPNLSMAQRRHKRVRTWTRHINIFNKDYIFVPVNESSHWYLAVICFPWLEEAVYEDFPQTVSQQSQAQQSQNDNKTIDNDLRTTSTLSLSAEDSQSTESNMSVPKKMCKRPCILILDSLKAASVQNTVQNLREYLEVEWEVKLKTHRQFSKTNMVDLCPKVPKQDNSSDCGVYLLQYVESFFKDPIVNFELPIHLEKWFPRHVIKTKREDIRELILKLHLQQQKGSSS
# Platelet DG rel – modulates dense granule release in human platelets | human platelet-rich plasma, SFLLRN dense granule ATP release, luminescence | inhibition, %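 (compounds screened at 7.5 µM in platelet-rich plasma)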 | hit rate 0.22% among 300,000;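 active = mean replicate score, as percent of positive control, at or above 50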
# SENP8 confirm – human SENP8 inhibition, confirmed. shares compounds with SENP7 inh. Recombinant SENP8, Z-RLRGG-aminoluciferin luminescence, 60 min. inhibition, % at 12.5 µM. hit rate 40% among 6,200;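 active = mean inhibition across replicates above about 50%, limit read from the data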
# SENP6 conf – human SENP6 inhibition, confirmed; shares compounds with SENP7 inh; recombinant SENP6, Z-RLRGG-aminoluciferin luminescence; inhibition, % at 12.5 µM; hit rate 58% among 6,200; AID 488915
# SENP7 conf – human SENP7 inhibition, confirmed; hit rate 69% among 6,200; shares compounds with SENP7 inh; inhibition, % at 12.5 µM; recombinant SENP7, Z-RLRGG-aminoluciferin luminescence, 40 min
# Casp3 select – inhibits human caspase-3 in SENP selectivity test; shares compounds with SENP7 inh; purified caspase-3, Z-DEVD-aminoluciferin luminescence, 60 min; inhibition, % at 12.5 µM; hit rate 60% among 6,200;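 active = mean inhibition above about 50%, limit read from the data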
# SENP luc ctr – luminescence interference (SENP counter-screen). shares compounds with SENP7 inh. hit rate 39% among 6,200. inhibition, % at 12.5 µM. Pre-incubated SENP8/Z-RLRGG-aminoluciferin, luciferase luminescence interference;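 active = mean inhibition above about 50% when retested at one dose, limit read from the data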
# Hits are given with their value; n = inactive; u = inconclusive; x = no result given.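 Rule for the calls, unless noted: active = mean inhibition above about 50% in the one-dose retest (limit read from the data); inactive = the rest.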
SMILES,SENP6 block,SENP8 block-1,SENP1 FRET inh,SENP8 block-2,SENP7 inh,Platelet DG rel,SENP8 confirm,SENP6 conf,SENP7 conf,Casp3 select,SENP luc ctr
CS(=O)(=O)Cc1ccc(C(=O)Nc2cccc(-c3nc4ccccc4[nH]3)c2)cc1,79,n,n,50,67,n,59,57,81,62,n
COc1cc(OC)c(NC2=CC(=O)C(=O)c3ccccc32)cc1Cl,79,n,n,70,53,n,n,87,73,n,n
Cc1nc(C(F)(F)F)ccc1C(=O)N1CCC(C)(C(=O)O)C1 (centres undefined),x,n,n,x,x,x,x,x,x,x,x
C=CCNC(=O)c1ccc2c3n(nc2c1)-c1ccccc1CO3,80,n,n,77,75,n,76,75,94,90,82
CCOC(=O)C[C@H]1c2ccccc2S(=O)(=O)N1C1CC1,n,n,n,n,n,n,x,x,x,x,x
COc1ccc(-c2nc(C#N)c(NCCc3ccccc3)o2)cc1OC,72.5,n,n,57.4,58.8,n,n,66.0,90.4,56.1,58.7
O=C(NCCc1ccccc1F)c1ccc2c(c1)OCCO2,92,n,n,80,89,n,89,89,98,94,89
N#Cc1ccsc1NC(=O)CN(Cc1ccccc1)Cc1ccccc1,n,n,n,n,n,n,x,x,x,x,x
COc1ccccc1NC(=O)c1nc[nH]c1C(=O)Nc1ccccc1OC,n,n,n,n,n,n,x,x,x,x,x
CC(=O)Nc1ccc(OCc2cccc([N+](=O)[O-])c2)cc1,n,n,n,n,n,n,x,x,x,x,x
c1ccc2nc(-c3nc4ccccc4o3)ccc2c1,98.4,n,n,96.9,99.9,u,98.0,99.8,102.2,98.6,94.8
S=C(NCCc1ccccn1)Nc1ccccc1Cl,n,n,n,n,n,n,x,x,x,x,x
O=C(Nc1ccc(S(=O)(=O)Nc2ncccn2)cc1)c1nn(Cc2ccccc2)c(=O)c2ccccc12,85,n,n,66,n,n,n,n,n,n,n
O=C1C=C(Nc2ccccc2O)c2ccccc2C1=O,88,n,30,77,n,n,n,86,67,n,n
CCCCSC(=O)Nc1ccccc1,79.6,n,n,51.9,71.1,n,n,72.9,89.9,65.3,54.9
Cc1ccc(N=Nc2c(N)n(-c3ccccc3)[nH]c2=O)cc1,76,n,n,54,82,n,n,n,n,n,n
COc1ccc(NC(=O)NNC(=O)CCc2ccc(O)c(O)c2)cc1OC,n,n,n,n,n,n,x,x,x,x,x
O=C(Nc1ccc(COc2ccccc2)cc1)c1cccc([N+](=O)[O-])c1,n,n,n,n,62.5,n,n,n,n,n,n
Cc1ccc(C)c(S(=O)(=O)C(C#N)c2nc3ccccc3nc2N2CCCC2)c1 (centres undefined),70,n,n,65,n,n,n,n,n,n,n
O=c1[nH]c(N/N=C/c2ccc(O)cc2)nc2ccccc12,75,n,n,60,51,n,n,62,86,81,71
CC1CCCCN1C(=O)CSc1nnc(-c2cccnc2)o1 (centres undefined),n,n,n,n,n,n,x,x,x,x,x
CSc1ccc(S(=O)(=O)Nc2c(C)n(C)n(-c3ccccc3)c2=O)cc1,n,n,n,n,n,n,x,x,x,x,x
O=C(Nc1ccc2c(c1)OCO2)c1cc(-c2ccc(O)cc2)on1,n,n,n,n,n,n,x,x,x,x,x
Cc1ccc(C(=O)NCCCNC(=O)c2ccco2)cc1C,n,n,n,n,n,n,x,x,x,x,x
O=C(Nc1ccc(NC(=O)c2ccco2)c(Cl)c1)c1ccc2c(c1)OCCO2,n,n,n,n,n,n,x,x,x,x,x
SMILES,SENP6 block,SENP8 block-1,SENP1 FRET inh,SENP8 block-2,SENP7 inh,Platelet DG rel,SENP8 confirm,SENP6 conf,SENP7 conf,Casp3 select,SENP luc ctr
O=C1C(Cl)=C(Nc2ccccc2)C(=O)c2ccccc21,x,n,n,x,x,n,x,x,x,x,x
CC(SCC(=O)Nc1ccccc1)c1nc2ccccc2c(=O)[nH]1 (centres undefined),n,n,n,n,n,n,x,x,x,x,x
Cc1ccccc1COc1ccc(-c2nnn(CC(=O)O)n2)cc1,n,n,n,n,n,n,x,x,x,x,x
COCCNC(=O)C1(C)CCCN(Cc2cc3ccccc3o2)C1 (centres undefined),x,n,n,x,x,x,x,x,x,x,x
C[C@@H]1CN([C@@H](C)CO)C(=O)c2cc(NC(=O)CCC(F)(F)F)ccc2O[C@H]1CN(C)S(=O)(=O)c1ccc(Cl)cc1,n,n,n,n,n,x,x,x,x,x,x
O=C(c1cc(COc2cccc(C(F)(F)F)c2)on1)N1CCC(Oc2cccnc2)CC1,n,n,n,n,n,n,x,x,x,x,x
Cc1[nH]n(-c2ccc([N+](=O)[O-])cc2)c(=O)c1C=NCCc1ccc(S(N)(=O)=O)cc1,n,n,n,n,n,n,x,x,x,x,x
Oc1ccc(N=Nc2ccc(Br)cc2)c(O)c1,99,n,n,96,89,n,93,93,98,72,82
C/C(=N\OCc1cccc(C(=O)O)c1)c1ccc(Cl)cc1,97.4,n,n,97.1,100.8,n,99.2,99.7,103.0,96.8,98.4
COc1cc(OC)c(OC)cc1/C=C1\CCC(C2CCCC2)C1=O (centres undefined),n,n,n,n,n,n,x,x,x,x,x
COc1ccc(-n2c(C)nn(C)c2=O)cc1,n,n,n,n,n,n,x,x,x,x,x
CCOC(=O)c1c(C)[nH]c(C(=O)Nc2ccc3c(c2)OCO3)c1C,n,x,x,60,84,n,n,80,96,79,n
CCOC(=O)CN1C(=O)S/C(=C\c2ccc(-c3cccc(C(=O)O)c3C)o2)C1=O,55,n,n,n,n,n,n,n,52,n,n
CC(=O)N1c2ccccc2N=C(c2ccc(C(F)(F)F)cc2)C1C(=O)NC1CCCC1 (centres undefined),x,n,n,x,x,x,x,x,x,x,x
CC(C)NC(=O)c1ccc2c3n(nc2c1)-c1ccc(Cl)cc1CO3,n,n,n,54,n,n,n,n,62,n,n
C/C(=N\NC(=O)c1ccco1)c1ccc(-c2ccccc2)cc1,67,n,n,55,85,n,n,n,n,n,n
COc1ccc(NC(=O)C2CCN(C(=O)Nc3ccccc3)CC2)cc1S(=O)(=O)N(C)C,n,n,n,n,n,x,x,x,x,x,x
O=C(Nc1nc2ccccc2[nH]1)c1ccc(Cl)cc1,93,n,n,87,90,n,n,92,100,93,n
O=C(O)c1cccnc1Nc1ccc(Cl)cc1,66,n,n,56,n,n,72,70,85,72,74
CCc1sc(C(=O)Nc2nccs2)cc1C,80.0,n,n,67.5,79.9,n,83.2,81.2,95.9,79.3,n

# Assay outcomes from PubChem BioAssay.
